Assay results: ChEMBL document CHEMBL3351550, “Synthesis and antiangiogenic activity of 6-amido-2,4,5-trimethylpyridin-3-ols” (2014)

Key:
Chorioallantoic membrane [1] = test: Antiangiogenic activity in chicken chorioallantoic membrane assessed as inhibition of VEGF-induced blood vessel formation at 0.01 nmol/CAM treated 30 mins after VEGF addition measured after 3 days relative to control; assay type: functional, cell membranes; conditions: Gallus gallus
Outline: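 Chick embryo CAM; angiogenesis induced with VEGF (20 ng/CAM) before compound. Compound stock diluted in PBS to 1.0 μM, 10 μL applied to a disk on the CAM, giving 0.01 nmol/CAM. Read-out is the number of new blood vessel branch points in the area under the disk, compared against VEGF-treated CAMs.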

Chorioallantoic membrane [2] = test: Antiangiogenic activity in chicken chorioallantoic membrane assessed as inhibition of VEGF-induced blood vessel formation treated 30 mins after VEGF addition measured after 3 days; assay type: functional, cell membranes; conditions: Gallus gallus
Outline: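 VEGF (20 ng/CAM)-induced angiogenesis on chick embryo CAM, with compound applied afterwards on a disk. New vessel branch points under the disk were counted at several doses, mean ± SEM, n at least six. ID50 taken from dose-response curves.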

A549 [3] = test: Antitumor activity in human A549 cells inoculated with chicken chorioallantoic membrane assessed as inhibition of tumor weight at 1 pmol/CAM after 5 days; assay type: functional
Outline: (§1)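 A549 cells (2×10^6 cells/CAM) in Matrigel inoculated onto chick CAM and treated once with compound at implantation. The tumor mass grown on the CAM was excised and weighed, and inhibition is relative to untreated controls, means ± S.E.M., at least six embryos.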

A549 [4] = test: Antitumor activity in human A549 cells inoculated with chicken chorioallantoic membrane assessed as inhibition of tumor weight at 0.01 pmol/CAM after 5 days; assay type: functional; outline: as §1
A549 [5] = test: Antitumor activity in human A549 cells inoculated with chicken chorioallantoic membrane assessed as inhibition of tumor weight at 0.001 pmol/CAM after 5 days; assay type: functional; outline: as §1
A549 [6] = test: Antitumor activity in human A549 cells inoculated with chicken chorioallantoic membrane assessed as inhibition of tumor weight at 0.1 pmol/CAM after 5 days; assay type: functional; outline: as §1
Chorioallantoic membrane [7] = test: Antiangiogenic activity in human A549 cells inoculated with chicken chorioallantoic membrane assessed as inhibition of blood vessel branch points around tumor at 1 pmol/CAM after 5 days; assay type: functional, Gallus gallus
Outline: (§2)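 A549 human lung cancer cells (2×10^6 cells/CAM) in Matrigel implanted on top of the CAM, with compound given once at implantation. New vessel branch points around the tumor were counted as for the VEGF CAM assay. Inhibition is relative to untreated CAMs, mean ± S.E.M. of at least six embryos.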

Chorioallantoic membrane [8] = test: Antiangiogenic activity in human A549 cells inoculated with chicken chorioallantoic membrane assessed as inhibition of blood vessel branch points around tumor at 0.1 pmol/CAM after 5 days; assay type: functional, Gallus gallus; outline: as §2
Chorioallantoic membrane [9] = test: Antiangiogenic activity in human A549 cells inoculated with chicken chorioallantoic membrane assessed as inhibition of blood vessel branch points around tumor at 0.01 pmol/CAM after 5 days; assay type: functional, Gallus gallus; outline: as §2

Q: With `Cc1nc(NC(=O)CCc2ccccc2)c(C)c(C)c1O` as the compound, how does the inhibition (Chorioallantoic membrane [1]) read?
A: Its inhibition is 74.2%.

Q: With `CCN(CC)CCNC(=O)c1c(C)[nH]c(/C=C2\C(=O)Nc3ccc(F)cc32)c1C` as the compound, how does the inhibition (Chorioallantoic membrane [1]) read?
A: The inhibition was 88.8%.

Q: And the ID50 (Chorioallantoic membrane [2])?
A: Its ID50 is 380 fmol.

Q: With `Cc1nc(NC(=O)c2ccc(C(C)(C)C)cc2)c(C)c(C)c1O` as the compound, how does the inhibition (Chorioallantoic membrane [1]) read?
A: Its inhibition is 74.2%.

Q: How did the inhibition (Chorioallantoic membrane [1]) turn out when `Cc1nc(NC(=O)C2CCCCC2)c(C)c(C)c1O` was run?
A: Its inhibition is 76.3%.

Q: Which inhibition (Chorioallantoic membrane [1]) does the source give for `COc1ccc(C(=O)Nc2nc(C)c(O)c(C)c2C)cc1` here?
A: The inhibition was 69.7%.

Q: Which inhibition (Chorioallantoic membrane [1]) does the source give for `CC(=O)Nc1ccc(O)cc1` here?
A: The inhibition was 77.9%.

Q: And the ID50 (Chorioallantoic membrane [2])?
A: The ID50 was 397 fmol.

Q: With `CCCCCCCCCCCC(=O)Nc1nc(C)c(O)c(C)c1C` as the compound, how does the “inhibition (INH)” value (A549 [3]) read?
A: The value was 38.2%.

Q: What about the “inhibition (INH)” value (A549 [4]) of the same compound?
A: The value was 26%.

Q: And the inhibition (Chorioallantoic membrane [1])?
A: Its inhibition is 57.4%.

Q: And the “inhibition (INH)” value (A549 [5])?
A: Its value is 21.7%.

Q: And the “inhibition (INH)” value (A549 [6])?
A: The value was 31.3%.

Q: And the ID50 (Chorioallantoic membrane [2])?
A: The ID50 was 14.9 fmol.

Q: Which inhibition (Chorioallantoic membrane [1]) does the source give for `Cc1nc(NC(=O)c2ccc(F)cc2)c(C)c(C)c1O` here?
A: Its inhibition is 75.3%.

Q: Which “inhibition (INH)” value (A549 [3]) does the source give for `CN(C)c1ccc(/C=C2\C(=O)Nc3ccccc32)cc1` here?
A: The value was 26.8%.

Q: And the “inhibition (INH)” value (Chorioallantoic membrane [7])?
A: Its value is 36.2%.

Q: And the “inhibition (INH)” value (Chorioallantoic membrane [8])?
A: Its value is 25.1%.

Q: And the “inhibition (INH)” value (A549 [4])?
A: The value was 16.2%.

Q: And the inhibition (Chorioallantoic membrane [1])?
A: Its inhibition is 78%.

Q: What about the “inhibition (INH)” value (A549 [6]) of the same compound?
A: Its value is 23.4%.

Q: What about the “inhibition (INH)” value (Chorioallantoic membrane [9]) of the same compound?
A: The value was 20.8%.

Q: What about the ID50 (Chorioallantoic membrane [2]) of the same compound?
A: The ID50 was 39.7 fmol.

Q: For `Cc1nc(NC(=O)c2cccc3ccccc23)c(C)c(C)c1O`, which inhibition (Chorioallantoic membrane [1]) is on record?
A: The inhibition was 75.8%.

Q: `CCCCCCCC(=O)Nc1nc(C)c(O)c(C)c1C` was tested. Which inhibition (Chorioallantoic membrane [1]) did it give?
A: The inhibition was 74.7%.

Q: Which inhibition (Chorioallantoic membrane [1]) does the source give for `Cc1nc(NC(=O)C(C)C)c(C)c(C)c1O` here?
A: Its inhibition is 53.2%.

Q: For `Cc1nc(NC(=O)CCCCl)c(C)c(C)c1O`, which inhibition (Chorioallantoic membrane [1]) is on record?
A: Its inhibition is 70.2%.

Q: Which inhibition (Chorioallantoic membrane [1]) does the source give for `Cc1nc(NC(=O)c2cccs2)c(C)c(C)c1O` here?
A: Its inhibition is 74.8%.

Q: With `Cc1nc(NC(=O)C(C)(C)C)c(C)c(C)c1O` as the compound, how does the inhibition (Chorioallantoic membrane [1]) read?
A: Its inhibition is 73.2%.

Q: Which inhibition (Chorioallantoic membrane [1]) does the source give for `Cc1nc(NC(=O)c2ccc3c(c2)OCO3)c(C)c(C)c1O` here?
A: Its inhibition is 64.8%.

Q: For `CCCCCCCCCCCCCCCC(=O)Nc1nc(C)c(O)c(C)c1C`, which inhibition (Chorioallantoic membrane [1]) is on record?
A: The inhibition was 59.9%.

Q: Which “inhibition (INH)” value (A549 [3]) does the source give for `Cc1nc(NC(=O)C2CCCC2)c(C)c(C)c1O` here?
A: Its value is 62.7%.

Q: What about the “inhibition (INH)” value (A549 [4]) of the same compound?
A: The value was 24%.

Q: What about the inhibition (Chorioallantoic membrane [1]) of the same compound?
A: Its inhibition is 81.8%.

Q: What about the “inhibition (INH)” value (A549 [5]) of the same compound?
A: The value was 13.2%.

Q: What about the “inhibition (INH)” value (A549 [6]) of the same compound?
A: The value was 45.1%.

Q: What about the ID50 (Chorioallantoic membrane [2]) of the same compound?
A: Its ID50 is 3.6 fmol.

Q: Which “inhibition (INH)” value (A549 [3]) does the source give for `CC(=O)Nc1nc(C)c(O)c(C)c1C` here?
A: The value was 47.7%.

Q: And the “inhibition (INH)” value (A549 [4])?
A: Its value is 34.2%.

Q: What about the inhibition (Chorioallantoic membrane [1]) of the same compound?
A: Its inhibition is 84.8%.

Q: And the “inhibition (INH)” value (A549 [5])?
A: Its value is 20.3%.

Q: And the “inhibition (INH)” value (A549 [6])?
A: Its value is 37.9%.

Q: And the ID50 (Chorioallantoic membrane [2])?
A: The ID50 was 8.7 fmol.

Q: With `Cc1nc(NC(=O)CC(C)C)c(C)c(C)c1O` as the compound, how does the inhibition (Chorioallantoic membrane [1]) read?
A: The inhibition was 75.6%.

Q: With `Cc1nc(NC(=O)c2ccccc2)c(C)c(C)c1O` as the compound, how does the inhibition (Chorioallantoic membrane [1]) read?
A: Its inhibition is 77.3%.

Q: `Cc1nc(NC(=O)Cc2ccccc2)c(C)c(C)c1O` was tested. Which inhibition (Chorioallantoic membrane [1]) did it give?
A: The inhibition was 69.6%.
